Activity calls are given as the source filed them. No cut-off for these calls is given here.
Assays:
Acetylcholinesterase [1] = target: T1, Acetylcholinesterase (Homo sapiens, UniProt P22303); assay: Inhibition of human acetylcholine esterase
Homo sapiens = species on record: Homo sapiens; assay: Selectivity ratio of Ki for human acetylcholine esterase to Ki for human butyrylcholine esterase
Cholinesterase = Cholinesterase (Homo sapiens, UniProt P06276); assay: Inhibition of human butyrylcholine esterase
[2] = target: T2, Amyloid-beta precursor protein (Homo sapiens, UniProt P05067); assay: Inhibition of amyloid beta (1 to 42) aggregation (unknown origin) at 5 uM by ThT-based fluorescence assay
Acetylcholinesterase [3] = target: T1, Acetylcholinesterase; assay: Inhibition of human acetylcholine esterase-induced amyloid beta (1 to 40) aggregation at 100 uM by ThT-based fluorescence assay
Acetylcholinesterase [4] = target: T1, Acetylcholinesterase; assay: Inhibition of human acetylcholine esterase-induced amyloid beta (1 to 40) aggregation by ThT-based fluorescence assay
[5] = target: T2, Amyloid-beta precursor protein; assay: Inhibition of amyloid beta (1 to 42) aggregation (unknown origin) after 24 hrs by ThT-based fluorescence assay
[6] = target: T2, Amyloid-beta precursor protein; assay: Inhibition of amyloid beta (1 to 42) oligomerization (unknown origin) assessed as depletion of higher molecular weight oligomers after 6 hrs to 2 days by capillary electrophoresis method
[7] = target: T2, Amyloid-beta precursor protein; assay: Inhibition of amyloid beta (1 to 42) oligomerization (unknown origin) assessed as disaggregation of toxic oligomers and precipitation at 200 to 500 uM by transmission electron microscopy relative to control
[8] = target: T2, Amyloid-beta precursor protein; assay: Inhibition of amyloid beta (1 to 42) oligomerization (unknown origin) assessed as stable smaller oligomer formation at 500 uM after 24 hrs by capillary electrophoresis method
[9] = target: T2, Amyloid-beta precursor protein; assay: Inhibition of amyloid beta (1 to 42) oligomerization (unknown origin) assessed as depletion of higher molecular weight oligomers formation at 200 to 500 uM by capillary electrophoresis method; details: TDE = time-dependent effect
[10] = target: T2, Amyloid-beta precursor protein; assay: Inhibition of amyloid beta (1 to 42) oligomerization (unknown origin) assessed as oligomer stabilization at 200 uM after 6 hrs by capillary electrophoresis method
[11] = target: T2, Amyloid-beta precursor protein; assay: Inhibition of amyloid beta (1 to 42) oligomerization (unknown origin) assessed as amorphous aggregates formation at 50 to 500 uM by transmission electron microscopy
How it was run: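 Aβ1-42 samples were imaged by transmission electron microscopy with 50 µM test compound added, n = 2.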

[12] = target: T2, Amyloid-beta precursor protein; assay: Inhibition of amyloid beta (1 to 42) oligomerization (unknown origin) assessed as oligomer stabilization at 200 uM measured immediately by capillary electrophoresis method
[13] = target: T2, Amyloid-beta precursor protein; assay: Inhibition of amyloid beta (1 to 42) oligomerization (unknown origin) assessed as oligomer stabilization at 200 uM after 2 days by capillary electrophoresis method
[14] = target: T2, Amyloid-beta precursor protein; assay: Inhibition of amyloid beta (1 to 42) oligomerization (unknown origin) assessed as inhibition of toxic aggregate formation at 500 uM after 24 hrs by capillary electrophoresis method

T1 sequence (P22303 whole entry): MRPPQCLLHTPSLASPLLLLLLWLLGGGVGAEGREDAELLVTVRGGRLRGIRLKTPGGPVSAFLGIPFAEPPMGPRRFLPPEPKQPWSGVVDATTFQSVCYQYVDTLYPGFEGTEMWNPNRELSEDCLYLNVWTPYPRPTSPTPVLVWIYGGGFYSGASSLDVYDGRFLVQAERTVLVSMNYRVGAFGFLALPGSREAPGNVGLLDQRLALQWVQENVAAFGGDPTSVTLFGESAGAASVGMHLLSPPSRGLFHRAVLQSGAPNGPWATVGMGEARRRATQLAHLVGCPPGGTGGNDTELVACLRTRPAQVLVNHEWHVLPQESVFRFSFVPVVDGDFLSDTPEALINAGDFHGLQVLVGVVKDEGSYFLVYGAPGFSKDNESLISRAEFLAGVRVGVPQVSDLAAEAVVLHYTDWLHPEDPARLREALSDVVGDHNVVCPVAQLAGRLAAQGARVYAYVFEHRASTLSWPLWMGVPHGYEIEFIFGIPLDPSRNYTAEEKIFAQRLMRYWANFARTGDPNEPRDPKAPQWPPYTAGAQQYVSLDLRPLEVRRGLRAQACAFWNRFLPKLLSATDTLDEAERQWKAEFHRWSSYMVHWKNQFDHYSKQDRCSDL
T2 sequence (P05067 whole entry): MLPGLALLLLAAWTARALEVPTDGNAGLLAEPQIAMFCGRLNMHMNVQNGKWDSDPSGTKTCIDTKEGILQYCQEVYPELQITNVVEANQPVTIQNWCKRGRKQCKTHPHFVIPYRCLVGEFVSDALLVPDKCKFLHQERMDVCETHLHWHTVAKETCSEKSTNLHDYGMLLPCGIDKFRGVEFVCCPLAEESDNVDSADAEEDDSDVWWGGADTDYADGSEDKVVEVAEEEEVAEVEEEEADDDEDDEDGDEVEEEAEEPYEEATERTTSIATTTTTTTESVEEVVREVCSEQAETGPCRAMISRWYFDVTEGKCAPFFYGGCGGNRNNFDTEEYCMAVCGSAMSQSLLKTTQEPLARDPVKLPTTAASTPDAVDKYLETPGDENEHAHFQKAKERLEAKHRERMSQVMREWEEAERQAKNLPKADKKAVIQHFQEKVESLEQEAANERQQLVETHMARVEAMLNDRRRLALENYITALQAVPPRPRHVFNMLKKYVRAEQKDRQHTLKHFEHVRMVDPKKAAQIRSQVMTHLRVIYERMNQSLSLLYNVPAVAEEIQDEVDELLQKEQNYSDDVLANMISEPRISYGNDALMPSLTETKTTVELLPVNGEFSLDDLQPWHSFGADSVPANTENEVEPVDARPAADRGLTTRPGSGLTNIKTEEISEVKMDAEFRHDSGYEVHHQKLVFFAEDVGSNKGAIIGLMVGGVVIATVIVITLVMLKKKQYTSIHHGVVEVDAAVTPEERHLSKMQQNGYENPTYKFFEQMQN
Chain of Cholinesterase (P06276 whole entry): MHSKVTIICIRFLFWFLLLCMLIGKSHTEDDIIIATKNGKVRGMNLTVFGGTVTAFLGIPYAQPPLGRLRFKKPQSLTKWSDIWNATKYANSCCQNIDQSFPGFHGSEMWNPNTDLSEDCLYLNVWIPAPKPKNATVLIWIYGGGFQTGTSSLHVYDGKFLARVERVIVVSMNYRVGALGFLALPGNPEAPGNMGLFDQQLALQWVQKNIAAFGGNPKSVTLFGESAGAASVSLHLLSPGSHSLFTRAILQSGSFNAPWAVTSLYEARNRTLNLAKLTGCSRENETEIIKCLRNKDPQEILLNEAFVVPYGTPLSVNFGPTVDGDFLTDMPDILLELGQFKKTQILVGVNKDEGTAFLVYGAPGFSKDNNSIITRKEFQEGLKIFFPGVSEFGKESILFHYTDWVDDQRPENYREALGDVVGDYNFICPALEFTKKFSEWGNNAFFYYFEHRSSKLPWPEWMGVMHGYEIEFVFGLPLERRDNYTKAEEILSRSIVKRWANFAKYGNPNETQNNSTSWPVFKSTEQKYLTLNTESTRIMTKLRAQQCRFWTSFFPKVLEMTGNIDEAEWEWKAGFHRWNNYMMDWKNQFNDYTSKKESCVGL

| SMILES | Ki (Acetylcholinesterase [1]) | Ratio Ki (Homo sapiens) | Ki (Cholinesterase) | inhibition [2] | inhibition (Acetylcholinesterase [3]) | also measured |
| --- | --- | --- | --- | --- | --- | --- |
| O=[N+]([O-])c1cccc2c(NCCCCCCCCNc3c4c(nc5ccccc35)CCCC4)c3c(nc12)CCCC3 | 0.78 nM | 13 | 0.06 nM |  |  |  |
| Nc1cccc2c(NCCCCCCCCNc3c4c(nc5ccccc35)CCCC4)c3c(nc12)CCCC3 | 0.23 nM | 0.028 | 8.26 nM |  |  |  |
| c1ccc2c(NCCCCCCCNc3c4c(nc5ccccc35)CCCC4)c3c(nc2c1)CCCC3 |  |  |  | 8.4% |  |  |
| CN(CCCCNc1c2c(nc3c(NC(=O)CNC(=O)CC[C@H](NC(=O)CNC(=O)OCc4ccccc4)C(=O)N[C@@H](Cc4ccccc4)C(=O)OCc4ccccc4)cccc13)CCCC2)CCCNc1c2c(nc3ccccc13)CCCC2 | 1.48 nM | 0.07 | 21.3 nM |  | 42% | IC50 (Acetylcholinesterase [4]): 113000 nM; IC50 [5]: 51000 nM |
| CN(CCCCNc1c2c(nc3ccccc13)CCCC2)CCCNc1c2c(nc3c(NC(=O)CNC(=O)CC[C@H](NC(=O)CNC(=O)OCc4ccccc4)C(=O)N[C@@H](Cc4ccccc4)C(=O)OCc4ccccc4)cccc13)CCCC2 | 5.02 nM | 0.081 | 61.8 nM |  | 42% |  |
| O=C(CC[C@H](NC(=O)CNC(=O)OCc1ccccc1)C(=O)N[C@@H](Cc1ccccc1)C(=O)OCc1ccccc1)NCC(=O)Nc1cccc2c(NCCCCCCCCNc3c4c(nc5ccccc35)CCCC4)c3c(nc12)CCCC3 | 1.92 nM | 0.038 | 40.9 nM | 81% | 26% | inhibition [6]: Dose-dependent effect; inhibition [7]: Active; inhibition [8]: Active; inhibition [9]: tde; inhibition [10]: 87.2%; inhibition [11]: Active; inhibition [12]: 82.5%; inhibition [13]: Active; inhibition [14]: Active |
